Results from ChEMBL document CHEMBL1944580, “Synthesis of novel sulfonamide-1,2,4-triazoles, 1,3,4-thiadiazoles and 1,3,4-oxadiazoles, as potential antibacterial and antifungal agents. Biological evaluation and conformational analysis studies” (2012).
Values after ≈ are worked out from the molar mass of the structure shown.

Legend:
Escherichia coli [1] = experiment: Antibacterial activity against Escherichia coli ATCC 35210 treated for 24 hrs followed by sub-cultivated for 72 hrs by micro dilution method; type: functional
In short: (§1)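 2 µl from each well was serially subcultured into 100 µl fresh broth per well and incubated a further 72 h. MBC is the lowest concentration with no visible growth, taken as 99.5% killing of the original inoculum. Streptomycin and ampicillin were the positive controls.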

Enterobacter cloacae [2] = experiment: Antibacterial activity against Enterobacter cloacae human isolate after 24 hrs by micro dilution method; type: functional
In short: (§2)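 Microdilution MIC in 96-well plates. Bacterial suspensions adjusted in sterile saline to 1.0 × 10^5 CFU/ml, giving 1.0 × 10^4 cfu per well in LB broth. Compounds tested at up to 1 mg/ml. Plates incubated 24 h. MIC taken as the lowest concentration with no visible growth under a binocular microscope. OD at 655 nm was also read against a blank and the positive control. Streptomycin and ampicillin were the positive controls.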

Fulvia fulva [3] = experiment: Antifungal activity against Fulvia fulva treated for 72 hrs followed by sub-cultivated for 5 days by serial dilution method; type: functional
In short: (§3)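 MFC obtained after the 72 h, 28 °C malt-broth microdilution (spore inoculum about 1.0 × 10^5 per well, compounds from 1 mg/ml DMSO). 2 µl was serially subcultured into 100 µl broth per well and incubated a further 5 days at 28 °C. MFC is the lowest concentration with no visible growth, taken as 99.5% killing of the original inoculum.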

Bacillus cereus [4] = experiment: Antibacterial activity against Bacillus cereus clinical isolate after 24 hrs by micro dilution method; type: functional; in short: as §2
Talaromyces funiculosus [5] = experiment: Antifungal activity against Penicillium funiculosum ATCC 36839 treated for 72 hrs followed by sub-cultivated for 5 days by serial dilution method; type: functional; in short: as §3
Bacillus cereus [6] = experiment: Antibacterial activity against Bacillus cereus clinical isolate treated for 24 hrs followed by sub-cultivated for 72 hrs by micro dilution method; type: functional; in short: as §1
Staphylococcus aureus [7] = experiment: Antibacterial activity against Staphylococcus aureus ATCC 6538 after 24 hrs by micro dilution method; type: functional; settings: ATCC 6538, 24 h; in short: as §2
Salmonella typhimurium [8] = experiment: Antibacterial activity against Salmonella Typhimurium ATCC 13311 treated for 24 hrs followed by sub-cultivated for 72 hrs by micro dilution method; type: functional, Salmonella enterica subsp. enterica serovar Typhimurium; settings: Salmonella enterica; in short: as §1
Aspergillus versicolor [9] = experiment: Antifungal activity against Aspergillus versicolor ATCC 11730 after 72 hrs by serial dilution method; type: functional; settings: ATCC 11730, 72 h
In short: (§4)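 Modified microdilution MIC. Spores were washed from malt agar cultures with sterile 0.85% saline containing 0.1% Tween 80 and adjusted to about 1.0 × 10^5 per 100 µl well in malt broth. Compounds were dissolved in DMSO (1 mg/ml). Plates incubated 72 h at 28 °C. MIC is the lowest concentration with no visible growth under a binocular microscope. Bifonazole and ketoconazole were the references.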

Aspergillus versicolor [10] = experiment: Antifungal activity against Aspergillus versicolor ATCC 11730 treated for 72 hrs followed by sub-cultivated for 5 days by serial dilution method; type: functional; in short: as §3
Staphylococcus aureus [11] = experiment: Antibacterial activity against Staphylococcus aureus ATCC 6538 treated for 24 hrs followed by sub-cultivated for 72 hrs by micro dilution method; type: functional; in short: as §1
Trichoderma viride [12] = experiment: Antifungal activity against Trichoderma viride IAM 5061 after 72 hrs by serial dilution method; type: functional; settings: IAM 5061, 72 h; in short: as §4
Aspergillus flavus [13] = experiment: Antifungal activity against Aspergillus flavus ATCC 9643 treated for 72 hrs followed by sub-cultivated for 5 days by serial dilution method; type: functional; in short: as §3
Listeria monocytogenes [14] = experiment: Antibacterial activity against Listeria monocytogenes NCTC 7973 after 24 hrs by micro dilution method; type: functional; settings: NCTC 7973, 24 h; in short: as §2
Aspergillus fumigatus [15] = experiment: Antifungal activity against Aspergillus fumigatus human isolate treated for 72 hrs followed by sub-cultivated for 5 days by serial dilution method; type: functional; in short: as §3
Enterobacter cloacae [16] = experiment: Antibacterial activity against Enterobacter cloacae human isolate treated for 24 hrs followed by sub-cultivated for 72 hrs by micro dilution method; type: functional; in short: as §1
Escherichia coli [17] = experiment: Antibacterial activity against Escherichia coli ATCC 35210 after 24 hrs by micro dilution method; type: functional; settings: ATCC 35210, 24 h; in short: as §2
Micrococcus flavus [18] = experiment: Antibacterial activity against Micrococcus flavus ATCC 10240 treated for 24 hrs followed by sub-cultivated for 72 hrs by micro dilution method; type: functional; in short: as §1
Talaromyces funiculosus [19] = experiment: Antifungal activity against Penicillium funiculosum ATCC 36839 after 72 hrs by serial dilution method; type: functional; settings: ATCC 36839, 72 h; in short: as §4
Penicillium ochrochloron [20] = experiment: Antifungal activity against Penicillium ochrochloron ATCC 9112 treated for 72 hrs followed by sub-cultivated for 5 days by serial dilution method; type: functional; in short: as §3
Trichoderma viride [21] = experiment: Antifungal activity against Trichoderma viride IAM 5061 treated for 72 hrs followed by sub-cultivated for 5 days by serial dilution method; type: functional; in short: as §3
Salmonella typhimurium [22] = experiment: Antibacterial activity against Salmonella Typhimurium ATCC 13311 after 24 hrs by micro dilution method; type: functional, Salmonella enterica subsp. enterica serovar Typhimurium; settings: Salmonella enterica, ATCC 13311, 24 h; in short: as §2
Penicillium ochrochloron [23] = experiment: Antifungal activity against Penicillium ochrochloron ATCC 9112 after 72 hrs by serial dilution method; type: functional; settings: ATCC 9112, 72 h; in short: as §4
Aspergillus niger [24] = experiment: Antifungal activity against Aspergillus niger ATCC 6275 after 72 hrs by serial dilution method; type: functional; settings: ATCC 6275, 72 h; in short: as §4
Pseudomonas aeruginosa [25] = experiment: Antibacterial activity against Pseudomonas aeruginosa ATCC 27853 treated for 24 hrs followed by sub-cultivated for 72 hrs by micro dilution method; type: functional; in short: as §1
Micrococcus flavus [26] = experiment: Antibacterial activity against Micrococcus flavus ATCC 10240 after 24 hrs by micro dilution method; type: functional; settings: ATCC 10240, 24 h; in short: as §2
Aspergillus flavus [27] = experiment: Antifungal activity against Aspergillus flavus ATCC 9643 after 72 hrs by serial dilution method; type: functional; settings: ATCC 9643, 72 h; in short: as §4
Pseudomonas aeruginosa [28] = experiment: Antibacterial activity against Pseudomonas aeruginosa ATCC 27853 after 24 hrs by micro dilution method; type: functional; settings: ATCC 27853, 24 h; in short: as §2
Fulvia fulva [29] = experiment: Antifungal activity against Fulvia fulva after 72 hrs by serial dilution method; type: functional; in short: as §4
Aspergillus niger [30] = experiment: Antifungal activity against Aspergillus niger ATCC 6275 treated for 72 hrs followed by sub-cultivated for 5 days by serial dilution method; type: functional; in short: as §3
Listeria monocytogenes [31] = experiment: Antibacterial activity against Listeria monocytogenes NCTC 7973 treated for 24 hrs followed by sub-cultivated for 72 hrs by micro dilution method; type: functional; in short: as §1
Aspergillus fumigatus [32] = experiment: Antifungal activity against Aspergillus fumigatus human isolate after 72 hrs by serial dilution method; type: functional; in short: as §4

Structure (SMILES)	MBC (Escherichia coli [1])	MIC (Enterobacter cloacae [2])	MFC (Fulvia fulva [3])	MIC (Bacillus cereus [4])	MFC (Talaromyces funiculosus [5])	MBC (Bacillus cereus [6])	MIC (Staphylococcus aureus [7])	MBC (Salmonella typhimurium [8])	MIC (Aspergillus versicolor [9])	MFC (Aspergillus versicolor [10])	MBC (Staphylococcus aureus [11])	MIC (Trichoderma viride [12])	MFC (Aspergillus flavus [13])	MIC (Listeria monocytogenes [14])	MFC (Aspergillus fumigatus [15])	MBC (Enterobacter cloacae [16])	MIC (Escherichia coli [17])	MBC (Micrococcus flavus [18])	MIC (Talaromyces funiculosus [19])	MFC (Penicillium ochrochloron [20])	other results
CCCn1c(Cc2cc(OC)c(OC)cc2S(=O)(=O)N(C)C)n[nH]c1=S	500 µM (≈ 200 µg/mL)	250 µM (≈ 100 µg/mL)	130 µM (≈ 52.1 µg/mL)	250 µM (≈ 100 µg/mL)	250 µM (≈ 100 µg/mL)	500 µM (≈ 200 µg/mL)	500 µM (≈ 200 µg/mL)	500 µM (≈ 200 µg/mL)	250 µM (≈ 100 µg/mL)	500 µM (≈ 200 µg/mL)	500 µM (≈ 200 µg/mL)	60 µM (≈ 24 µg/mL)	130 µM (≈ 52.1 µg/mL)	250 µM (≈ 100 µg/mL)	250 µM (≈ 100 µg/mL)	250 µM (≈ 100 µg/mL)	500 µM (≈ 200 µg/mL)	500 µM (≈ 200 µg/mL)	130 µM (≈ 52.1 µg/mL)	250 µM (≈ 100 µg/mL)	MFC (Trichoderma viride [21]): 130 µM (≈ 52.1 µg/mL); MIC (Salmonella typhimurium [22]): 500 µM (≈ 200 µg/mL); MIC (Penicillium ochrochloron [23]): 130 µM (≈ 52.1 µg/mL); MIC (Aspergillus niger [24]): 60 µM (≈ 24 µg/mL); MBC (Pseudomonas aeruginosa [25]): 500 µM (≈ 200 µg/mL); MIC (Micrococcus flavus [26]): 250 µM (≈ 100 µg/mL); MIC (Aspergillus flavus [27]): 60 µM (≈ 24 µg/mL); MIC (Pseudomonas aeruginosa [28]): 500 µM (≈ 200 µg/mL); MIC (Fulvia fulva [29]): 60 µM (≈ 24 µg/mL); MFC (Aspergillus niger [30]): 130 µM (≈ 52.1 µg/mL); MBC (Listeria monocytogenes [31]): 250 µM (≈ 100 µg/mL); MIC (Aspergillus fumigatus [32]): 130 µM (≈ 52.1 µg/mL)
COc1cc(Cc2n[nH]c(=S)n2C(C)C)c(S(=O)(=O)N(C)C)cc1OC	630 µM (≈ 252 µg/mL)	630 µM (≈ 252 µg/mL)	250 µM (≈ 100 µg/mL)	250 µM (≈ 100 µg/mL)	250 µM (≈ 100 µg/mL)	500 µM (≈ 200 µg/mL)	380 µM (≈ 152 µg/mL)	630 µM (≈ 252 µg/mL)	130 µM (≈ 52.1 µg/mL)	380 µM (≈ 152 µg/mL)	380 µM (≈ 152 µg/mL)	10 µM (≈ 4.01 µg/mL)	380 µM (≈ 152 µg/mL)	630 µM (≈ 252 µg/mL)	250 µM (≈ 100 µg/mL)	630 µM (≈ 252 µg/mL)	630 µM (≈ 252 µg/mL)	630 µM (≈ 252 µg/mL)	130 µM (≈ 52.1 µg/mL)	380 µM (≈ 152 µg/mL)	MFC (Trichoderma viride [21]): 30 µM (≈ 12 µg/mL); MIC (Salmonella typhimurium [22]): 630 µM (≈ 252 µg/mL); MIC (Penicillium ochrochloron [23]): 130 µM (≈ 52.1 µg/mL); MIC (Aspergillus niger [24]): 130 µM (≈ 52.1 µg/mL); MBC (Pseudomonas aeruginosa [25]): 630 µM (≈ 252 µg/mL); MIC (Micrococcus flavus [26]): 630 µM (≈ 252 µg/mL); MIC (Aspergillus flavus [27]): 130 µM (≈ 52.1 µg/mL); MIC (Pseudomonas aeruginosa [28]): 630 µM (≈ 252 µg/mL); MIC (Fulvia fulva [29]): 250 µM (≈ 100 µg/mL); MFC (Aspergillus niger [30]): 380 µM (≈ 152 µg/mL); MBC (Listeria monocytogenes [31]): 630 µM (≈ 252 µg/mL); MIC (Aspergillus fumigatus [32]): 130 µM (≈ 52.1 µg/mL)
